This is a sample that favours compounds with a hit; in the whole collection about 0.74% have one here.
DDE Tn6 FP inh: disrupts Tn6 cyclic peptide binding to fibrin D-Dimer-E complex; 370,000 tested, 0.21% active; Fibrin DD(E) TRITC-Tn6 fluorescence polarization displacement; P02675; inhibition, % at 8.3 µM; AID 720509;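 active = inhibition above a per-campaign cutoff: mean of compounds within control limits plus 3 SD, cut at about 15% in these data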;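 also: 0% = median of all compound wells on the plate and 100% = blocking peptide control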
ARFGAP1 inhibitor: inhibits rat ARF GTPase activating protein 1; Q62848; AID 651572; Arfgap1-stimulated ARF1 GTP hydrolysis, GDP FP detection; 360,000 tested, 0.26% active; inhibition, % at 16.5 µM;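 active = inhibition above a per-plate limit, mean inhibition of low control wells plus 3 SD, cut at about 25% in these data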;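 also: 0% = DMSO wells with enzyme and 100% = wells lacking Arfgap1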
Target sequence (Q62848 1-136 limits assumed): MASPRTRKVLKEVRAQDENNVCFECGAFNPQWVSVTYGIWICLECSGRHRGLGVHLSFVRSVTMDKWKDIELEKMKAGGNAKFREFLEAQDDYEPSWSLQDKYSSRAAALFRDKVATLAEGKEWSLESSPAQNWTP
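Replicates: Single well per compound | Assay system: Truncated rat Arfgap1 GAP domain | Control set: No-Arfgap1 wells (100%) versus DMSO full-reaction wells (0%) | Times: Enzyme reaction 120 min at 25 °C after 20 min preincubation | Reagent: Human ARF1(Δ1-17)-GTP substrate | Measured by: Tracer-displacement fluorescence polarization with EDTA stop, 620/688 nm | Measure: Percent inhibition of Arfgap1-stimulated GTP hydrolysis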
DDE Tn7 FP inh: DD(E)-Tn7 binding inhibition, primary FP screen; P02675; FP displacement of FITC-Tn7 peptide from fibrin DD(E); 0% = median of compound wells per plate; inhibition, % at 8.3 µM; 370,000 tested, 0.13% active;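 active = inhibition above the mean of compounds falling within the control limits plus 3 SD of them, cut at about 14% in these data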;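 also: 0% = plate median of compound wells and 100% = 10 µM Aha-Tn7 peptide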
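system = human fibrin DD(E) protein | quantity = DD(E) 2 µM final | medium = Tris/NaCl/CaCl2 buffer, pH 7.8 | also added = labelled Tn7 tracer, 0.1 µM | compound dosing = single point at 8.3 µM | timing = compound with protein 10 min, then 3 h after probe, room temperature | signal = FP measurement | benchmarks = Aha-Tn7 high control | repeats = one replicate per compound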
ASAP1 inh: inhibitors of human ASAP1 ArfGAP activity. Q9ULH1. ASAP1-stimulated ARF1 GTP hydrolysis, GDP FP detection. inhibition, % at 16.5 µM. 360,000 tested, 0.19% active. AID 624377; in the data active = inhibition above about 25%;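 also: 0% = vehicle with enzyme and substrate and 100% = no enzyme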
Target sequence (Q9ULH1 325-724 limits assumed): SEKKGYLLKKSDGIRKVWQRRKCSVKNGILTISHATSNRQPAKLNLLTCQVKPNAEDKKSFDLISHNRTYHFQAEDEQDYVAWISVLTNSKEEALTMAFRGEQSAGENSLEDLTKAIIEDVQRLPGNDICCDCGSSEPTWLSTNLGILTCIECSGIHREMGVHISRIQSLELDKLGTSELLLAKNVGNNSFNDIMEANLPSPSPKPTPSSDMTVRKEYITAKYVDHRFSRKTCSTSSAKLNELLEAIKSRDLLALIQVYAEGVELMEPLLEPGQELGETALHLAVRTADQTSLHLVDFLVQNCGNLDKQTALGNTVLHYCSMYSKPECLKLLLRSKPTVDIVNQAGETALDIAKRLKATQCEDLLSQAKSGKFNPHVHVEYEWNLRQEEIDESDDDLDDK
DDE Tn6 FP ctr: counter-screen hit for Tn6 peptide-fibrin DD(E) binding disruption | TRITC-Tn6 fluorescence polarization displacement; 0% = median of compound wells, not DMSO | shares compounds with DDE Tn6 FP inh | AID 720621 | 680 tested, 2% active | inhibition, % at 8.3 µM;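 active = inhibition above the mean of test compounds lying between the control limits plus 3 SD of those, cut at about 14% in these data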;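 also: 0% = median of compound wells and 100% = wells with Aha-Tn7 blocking peptide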
Tn6 DDE conf: DD(E)-Tn6 binding inhibition, FP confirmation | shares compounds with DDE Tn6 FP inh | AID 720631 | 680 tested, 10% active | FP displacement of TRITC-Tn6 peptide from DD(E); 0% = per-plate median of test wells | inhibition, % at 8.3 µM;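 active = inhibition above the mean of compounds lying within the control limits plus 3 SD, cut at about 16% in these data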;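 also: 100% = high control wells holding a competing inhibitor peptide at 10 µM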
* marks the source's active call; other numbers are inactive results; . = no result given.

SMILES	DDE Tn6 FP inh	ARFGAP1 inhibitor	DDE Tn7 FP inh	ASAP1 inh	DDE Tn6 FP ctr	Tn6 DDE conf
CCCCN(C)CCCNC(=O)CCn1nc(-c2ccccc2)ccc1=O	16.3*	0.2	8.0	-14.3	-0.3	2.0
COc1ccc(NS(=O)(=O)c2ccc3nc(COc4cccc5ccccc45)[nH]c3c2)cc1	6.0	2.2	4.9	19.5	.	.
O=C(Nc1nccs1)c1ccc(-c2ccc(F)c(Cl)c2)o1	27.3*	6.0	4.3	12.0	1.8	16.0*
COc1cccc(CNC(=O)C2=C(C)C(=O)OC23CCC(C)CC3)c1 (centres undefined)	19.1*	-5.8	6.0	-0.3	-2.9	-4.4
COc1ccc(C(C)=O)cc1CSC(=S)N1CCSCC1	10.6	8.5	2.7	-1.4	.	.
O=C(O)COc1ccc(/C=C/c2ccc3cccc([N+](=O)[O-])c3n2)cc1	-5.8	9.2	4.6	-4.4	.	.
O=C(N/N=C/c1ccc(C(=O)O)cc1)C(=O)N1CCCCCC1	4.3	-4.4	7.2	-3.5	.	.
Cc1cc(N/N=C/c2ccco2)c2ccccc2n1	17.0*	-2.9	6.2	4.8	0.7	-0.3
CC(C)(C)C(=O)Nc1ccc(S(=O)(=O)N2CCC(c3nc4ccccc4[nH]3)CC2)cc1	18.3*	6.7	-0.8	3.5	-0.9	-2.3
COC(=O)N/N=C\c1cc2c(cc1Br)OCO2	17.0*	-4.6	1.1	-3.1	3.6	-7.8
COc1ccc(OC)c(NC(=S)N2CCN(Cc3ccccc3)CC2)c1	1.6	-7.1	-1.6	-8.1	.	.
CCCCCCSc1cccc(-c2nc3ccc(C)cn3c2NCc2ccccc2)c1	16.1*	4.6	4.2	1.8	9.8	6.5
C=CCCC1CN(CC=C)S(=O)(=O)c2c(F)cccc2O1 (centres undefined)	-0.7	6.1	-2.4	-1.1	.	.
COc1ccc(NS(=O)(=O)c2ccc3nc(COc4ccc5ccccc5c4)[nH]c3c2)cc1	54.5*	10.9	3.5	20.4	-0.7	-10.4
CC/C(=C\C(=O)c1ccncc1)Nc1ccc(O)cc1	45.7*	5.5	3.7	-4.0	-1.9	-4.5
O=C(N/N=C/c1ccc(O)cc1)c1ccncc1	0.1	-6.2	3.6	-5.1	.	.
Cc1cc(C(=O)Nc2ccc(S(=O)(=O)N3CCCC3)cc2)cs1	16.3*	-0.2	0.8	-1.2	-5.5	-10.8
COC(=O)[C@]12C[C@H](CC(=O)N3CCCC3)C(=O)N(CCC3=CCCCC3)C1=C[C@H](COCc1ccccc1)O[C@@H]2C	2.0	-8.7	2.7	-2.4	.	.
O=C(CSc1ccc(-c2nc3ccccc3[nH]2)cn1)Nc1ccc(S(=O)(=O)N2CCCC2)cc1	58.6*	16.2	2.0	-9.8	-4.9	-3.1
COc1cccc(OC)c1C(=O)NC(=S)Nc1cc(-c2nc3ccccc3[nH]2)ccc1Cl	54.9*	-17.8	3.3	9.1	0.8	13.0
CC(=O)c1cccc(OCc2cc(C(=O)N3C[C@H]4CC[C@H]3C4)no2)c1	-0.7	4.9	-9.2	-6.5	.	.
O=C(O)CC(Sc1ccc(Cl)cc1)C(=O)Nc1ccccc1 (centres undefined)	2.4	-2.2	0.7	3.0	.	.
COc1ccc(-c2nc(-c3ccccn3)nc(N3CCN(C)CC3)c2C#N)cc1	16.8*	-0.9	2.0	4.4	5.3	-0.5
c1ccc(CN2CCC3CC2c2cc(N4CCOCC4)ccc23)cc1 (centres undefined)	6.2	-10.1	-1.2	-7.5	.	.
CCCCn1cnc2c(=O)[nH]ccc21	3.5	.	-1.6	.	.	.
SMILES	DDE Tn6 FP inh	ARFGAP1 inhibitor	DDE Tn7 FP inh	ASAP1 inh	DDE Tn6 FP ctr	Tn6 DDE conf
COCc1cc(N2CCNC[C@@H]2C)ccc1N1CCS(=O)(=O)CC1	-1.8	-1.2	-1.2	-1.1	.	.
COc1ccccc1-n1c(SCC(=O)NC2CCS(=O)(=O)C2)nc2ccccc2c1=O (centres undefined)	15.5*	-1.8	2.4	6.4	6.9	3.5
Cc1c(Cl)cn2c(=O)cc(CN3CCN(c4ccccc4)CC3)nc2c1Cl	15.2*	-2.5	5.6	2.8	5.9	2.1
COC(=O)C1(F)C(=O)NC(=O)NC1OC (centres undefined)	-7.1	-5.3	0.8	-3.0	.	.
COCc1[nH]nc2c1C(c1ccc(F)cc1)N(c1ccc(OC)cc1)C2=O (centres undefined)	4.5	0.3	-4.4	12.4	.	.
CCN(CC)c1ccc(C(=O)c2ccccc2C(=O)O)c(O)c1	15.2*	-0.4	-2.5	-15.3	2.2	14.7
CC(=O)N1N=C(c2ccncc2)OC12CCCCCC2	15.7*	0.6	5.8	1.0	10.3	6.9
CCC(C)NC(=O)c1csc2c1CCCCC2 (centres undefined)	18.7*	-6.2	3.5	-0.9	0.8	2.2
CCOC(=O)c1c(C)oc2c1C(=O)c1ccccc1C2=O	3.7	-0.9	-7.0	3.6	.	.
COc1ccc(S(=O)(=O)NCc2ccccn2)cc1OC	-1.8	-3.7	2.3	3.0	.	.
CC(COc1ccccc1C#N)CN1CCC(C(O)(c2ccccc2)c2ccccc2)CC1 (centres undefined)	16.0*	.	7.8	.	1.4	2.4
Nc1c(SCCC(=O)O)ccc2c1C(=O)c1ccccc1C2=O	49.6*	-4.8	1.7	-7.5	6.2	27.2*
O=C(CCN1CCOCC1)N1CCCC(Nc2ccc(F)cc2)C1 (centres undefined)	15.2*	-2.6	1.1	-2.1	-1.7	-12.4
N/C(=N\OC(=O)c1ccc2c(c1)OCO2)c1ccc(Cl)cc1	-1.1	-4.3	1.5	4.1	.	.
COc1cc(OC)c(OC)cc1/C=N/NC(=O)CCc1c(C)n[nH]c1C	16.2*	2.6	3.6	2.8	-0.7	-5.1
CC(=O)Nc1ccc(S(=O)(=O)N2CCC(c3nc4ccccc4[nH]3)CC2)cc1	4.0	-8.5	-4.9	-4.0	.	.
CCC(CC)CN1CCC(CN2C(=S)NC[C@@H]2Cc2ccccc2)CC1	-8.5	15.2	-3.8	0.4	.	.
O=C(COC(=O)c1ccc([N+](=O)[O-])cc1)NC1CCCC1	-9.1	6.9	-3.4	0.1	.	.
CCN1C(=O)[C@H]2[C@@H](c3ccc(C)cc3)N3C(=O)N(c4ccc(C)cc4)C(=O)[C@@]3(C)[C@H]2C1=O	6.2	-3.1	-4.9	-11.8	.	.
NC(Cc1ccc(O)cc1)C(=O)NN=Cc1ccccc1O (centres undefined)	0.4	-16.8	3.4	-2.2	.	.
CN(C(=O)c1ccccc1Cl)c1ccccc1	15.4*	-21.1	-5.0	8.6	-0.6	-2.0
COc1ccc(-c2c(Cc3ccccc3)nc(NC(=O)c3ccccc3)n2Cc2ccccc2)cc1	-5.1	.	-2.0	.	.	.

Assay outcomes as filed in PubChem BioAssay.
